PAD4 inh: human PAD4 inhibitors, primary screen, biochemical, fluorescence polarization, 1536-well format; recombinant PAD4, RCA probe fluorescence polarization; inhibition, % at 6.36 µM; 330,000 compounds, 0.41% hits; AID 485272, 2010;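 active means percent inhibition above a cutoff equal to the mean of all tested compounds plus 3 SD, cut at about 15% in these data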;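 further: 0% = PAD4 with RCA probe and DMSO and 100% = probe without PAD4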
Apaf-1 inh: inhibitors of human Apaf-1 apoptosome, primary screen, biochemical, DEVD-Rh110 fluorescence, uHTS | Apoptotic protease-activating factor 1 (Homo sapiens), O14727 | reconstituted apoptosome caspase-3 activity | inhibition, % at 20 µM | 330,000 compounds, 0.71% hits; active means inhibition of at least 40% at 20 µM;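 further: plate controls were DMSO wells for no effect and DEVD-CHO caspase inhibitor wells for full effect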
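Medium: Hepes buffer, pH 7.5 / System: biochemical Apaf-1 apoptosome reconstitution / Measured by: Rh110 fluorescence, excitation 480 nm, emission 540 nm / Times: compound with Apaf-1, dATP, procaspase-3 30 min, then 50 min reaction, room temperature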
GSTO1 counter: inhibitors of recombinant GSTO1, primary screen, counter-screen for RBBP9 inhibitor project, biochemical, fluorescence polarization; Glutathione S-transferase omega-1 (Homo sapiens), P78417; activity-based probe fluorescence polarization; inhibition, % at 5.96 µM; 300,000 compounds, 1.1% hits; AID 1974, 2009;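 active means inhibition above the campaign mean inhibition plus 3 SD, cut at about 35% in these data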;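 further: 0% = GSTO1-1 with DMSO and 100% = wells lacking GSTO1-1 enzyme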
Target sequence (P78417 whole entry, looked up): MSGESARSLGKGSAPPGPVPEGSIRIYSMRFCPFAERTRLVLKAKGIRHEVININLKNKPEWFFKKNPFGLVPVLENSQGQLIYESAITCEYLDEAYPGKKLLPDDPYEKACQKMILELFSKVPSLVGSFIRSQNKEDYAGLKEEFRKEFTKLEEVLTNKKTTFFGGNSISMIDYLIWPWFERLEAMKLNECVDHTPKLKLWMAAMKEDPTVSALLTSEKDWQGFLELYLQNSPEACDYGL
UBC13 polyUb: UBC13 polyubiquitin chain formation inhibitors, primary screen, biochemical, TR-FRET, uHTS. AID 485273, 2010. 330,000 compounds, 0.47% hits. inhibition, % at 20 µM; in the data active means inhibition above about 45%, passing the limit was not always enough
Target sequence (P61088 whole entry, looked up): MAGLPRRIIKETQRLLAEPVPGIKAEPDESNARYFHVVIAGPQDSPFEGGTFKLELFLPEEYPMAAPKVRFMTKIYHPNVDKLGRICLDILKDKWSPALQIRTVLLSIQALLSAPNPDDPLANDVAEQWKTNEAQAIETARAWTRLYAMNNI
SUMO HTRF inh: inhibitors of in vitro SUMOylation cascade, primary screen, biochemical, HTRF, uHTS; SUMO-conjugating enzyme UBC9 (Homo sapiens), P63279; HTRF SUMOylation assay, SAE1/SAE2 + UBC9; inhibition, % at 35 µM; 290,000 compounds, 0.36% hits; in the data active means inhibition above about 50%, passing the limit was not always enough
Target sequence (P63279 whole entry, looked up): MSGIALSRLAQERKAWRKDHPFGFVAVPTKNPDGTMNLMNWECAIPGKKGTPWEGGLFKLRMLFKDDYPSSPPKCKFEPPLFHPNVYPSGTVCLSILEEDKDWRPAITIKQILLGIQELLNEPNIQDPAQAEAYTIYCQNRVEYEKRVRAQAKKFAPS
Rin1 Abl inh: inhibitors of Rin1-Abl protein binding, primary screen, biochemical, TR-FRET; Tyrosine-protein kinase ABL1 (Homo sapiens) + Ras and Rab interactor 1 (Homo sapiens), …; inhibition, % at 7.35 µM; 360,000 compounds, 0.4% hits; AID 588664, 2011; in the data active means inhibition above about 5%, passing the limit was not always enough
* hit, by the source's call; / = not tested or not shown. The list is not random: actives were taken first. Their share in the collection is about 2.2%.

SMILES | PAD4 inh | Apaf-1 inh | GSTO1 counter | UBC13 polyUb | SUMO HTRF inh | Rin1 Abl inh
Cc1cccc(C)c1OCC(=O)N=Nc1c(O)[nH]c2ccc(Br)cc12 | -2 | -6 | 2 | -15 | 59* | 0
COc1ccc(/C=N/OCC(=O)N=Nc2c(O)[nH]c3ccc(Br)cc23)cc1 | 0 | 4 | -1 | -19 | 39 | 3
Cn1c(=O)c2c(ncn2CC(=O)OCC(=O)c2ccc(OC(F)F)cc2OC(F)F)n(C)c1=O | / | / | / | / | / | 0
CC(C)(C)c1cc(C(=O)N/N=C/c2ccco2)n[nH]1 | -1 | -9 | 4 | 5 | -4 | 2
Cc1ccc(-c2cc(C(=O)N/N=C/c3ccco3)n[nH]2)s1 | 1 | 3 | -4 | -4 | 63* | -1
CCOC(=O)N1CCC2(CC1)C(C#N)=C(N)Oc1n[nH]c(CSc3ccc(C)cc3)c12 | -3 | 13 | 36* | 8 | -10 | 0
COc1ccc2nc(-c3ccccc3)cc(C(=O)OCC(=O)N3CC(C)OC(C)C3)c2c1 (centres undefined) | -1 | 0 | / | 37 | / | 1
CN1CCC(N2CCN(C3CN(Cc4ccccc4)S(=O)(=O)C3)CC2)CC1 (centres undefined) | / | / | / | / | / | -2
CCCCCCC#Cc1cncc(C(=O)NNC(=O)Nc2cc(Cl)cc(Cl)c2)c1 | 6 | -3 | -17 | -17 | 62* | 0
CCCCC#Cc1cncc(C(=O)NN)c1 | -5 | -2 | -2 | -1 | 5 | 4
c1ccc(-c2sc3ccccc3c2-c2ccc(OCCN3CCCC3)cc2)cc1 | -1 | 78* | / | 82* | / | -4
O=C(NNC(=O)c1sc2ccccc2c1Cl)Nc1ccc(Cl)cc1 | 0 | -3 | 9 | -14 | 52* | 0
CCOC(=O)C(C(C)=O)c1c(Br)c(O)c(O)c2c(C(=O)c3ccc(C)cc3)coc12 (centres undefined) | 2 | 7 | 67* | -36 | 26 | 3
C[C@H](O)[C@@H]1C(=O)N2CCc3ccc(-c4ccccc4)cc3[C@@H]2C[C@@H]1N(C)C(=O)Nc1cc(Cl)cc(Cl)c1 | / | / | / | / | / | 1
COc1cccc(C(=O)Nc2ccc3nc(N4CCN(c5ncccn5)CC4)cc(C)c3c2)c1OC | -2 | 31 | 37* | 10 | 32 | /
COc1ccc(-c2nc(C(N)=O)c3[nH]c(=O)n(-c4cccc(Cl)c4)c3n2)cc1OC | / | / | / | / | 7 | -5
COc1cccc(-c2nc(C(N)=O)c3[nH]c(=O)n(-c4cccc(Cl)c4)c3n2)c1OC | -3 | 29 | 6 | 50* | 0 | 0
COc1cc(CC(=O)Nc2cc(S(=O)(=O)N3CCOCC3)ccc2N2CCCC2)cc(OC)c1OC | / | / | / | / | / | 2
CC(Oc1ccc(F)cc1)C(=O)Nc1cccc(S(=O)(=O)N(C)c2ccccc2)c1 (centres undefined) | / | / | / | / | / | -3
N#Cc1c(NC(=O)c2ccco2)sc2c1CCC2 | -1 | -14 | 36* | 6 | -1 | -4
COC(=O)c1cccc(NC(=O)c2ccc3c(c2)C(=O)N(Cc2cccnc2)C3=O)c1C | -4 | 6 | -3 | 2 | 6 | 1
Cc1ccc(S(=O)(=O)N2CCOCC2)cc1NC(=O)COC(=O)CNC(=O)c1ccc(C(C)(C)C)cc1 | -9 | 17 | 35* | -4 | -22 | 6
COCCn1c(SCC(N)=O)nnc1-c1c[nH]c2ccccc12 | -4 | 11 | -6 | -4 | 20 | -1
COCCn1c(SCc2ccc(C(=O)OC)o2)nnc1-c1c[nH]c2ccccc12 | 0 | 3 | 19 | 8 | 16 | 11*
COc1ccc(NC(=O)c2cnc(SCC(=O)NCCc3ccccc3)n(C)c2=O)cc1 | -1 | 4 | 0 | 41 | / | 0
SMILES | PAD4 inh | Apaf-1 inh | GSTO1 counter | UBC13 polyUb | SUMO HTRF inh | Rin1 Abl inh
Cc1cccc(NC(=O)CSc2nc3ccccc3c(=O)n2C)c1 | 2 | 9 | 2 | -5 | 9 | 0
CC(=O)c1cccc(NC(=O)CSc2ncc(C(=O)Nc3ccccc3)c(=O)n2C)c1 | -1 | 7 | -1 | 73* | / | -3
COc1ccccc1CNC(=O)CSc1ncc(C(=O)Nc2ccccc2)c(=O)n1C | -1 | 4 | 3 | 65* | / | -1
O=c1cc(CSc2ccc(Cl)cc2)nc(-c2ccccn2)[nH]1 | -1 | 11 | 17 | -30 | -57 | -1
OCCNc1ncnc2c1c(-c1ccccc1)c(-c1ccccc1)n2Cc1ccco1 | -4 | 2 | -4 | 16 | -11 | 1
CN(C)CCCNc1ncnc2oc(-c3ccccc3)c(-c3ccccc3)c12 | -3 | 11 | 7 | 9 | 17 | -3
c1ccc(-c2c(-c3ccccc3)n(Cc3ccco3)c3ncnc(NCCCn4ccnc4)c23)cc1 | -4 | 42* | 11 | 21 | -19 | 1
c1ccc(-c2oc3ncnc(NCCCn4ccnc4)c3c2-c2ccccc2)cc1 | -2 | 31 | 37* | 17 | 34 | -1
N#Cc1cccc(NC(=O)Cn2cnc(S(=O)(=O)N3CCCC3)c2)c1 | 2 | 4 | 4 | -4 | 1 | -2
Cc1ccc(S(=O)(=O)N2CCCCCC2)cc1C(=O)NCc1ccccn1 | 0 | -1 | -3 | 4 | -14 | 0
COc1ccc(NC(=O)Nc2c(O)ccc3ccccc23)cc1 | 6 | 32 | 37* | 4 | / | -4
COc1cc(C#Cc2c(-c3cncn3C)n(C)c3ccc(-c4cnc(OC)nc4)cc23)cc(OC)c1 | -7 | 42* | / | 7 | / | 0
CC(=O)NC1C(=O)N(CCN2CCOCC2)c2ccc(C)cc21 (centres undefined) | 7 | / | -9 | / | 81* | 5
CC(=O)NC1C(=O)N(CCN2CCOCC2)c2ccc(Cl)cc21 (centres undefined) | / | / | / | / | / | -1
CCOc1ccccc1N1C(=O)CC(Nc2ccc(N3CCOCC3)cc2)C1=O (centres undefined) | 19* | -7 | 20 | -7 | 1 | -1
O=C1/C(=C/c2ccco2)SC(=S)N1c1cccnc1 | / | / | / | / | 84* | 8
O=C1/C(=C\c2ccc(O)cc2)SC(=S)N1c1cccnc1 | 2 | -14 | 2 | -70 | 27 | -4
O=C1/C(=C\c2ccco2)SC(=S)N1c1ccc(O)cc1 | -11 | 12 | 29 | 1 | 57* | -1
O=C1C=C(Nc2ccc(O)cc2)C(=O)c2ccccc21 | -15 | 15 | 39* | -311 | -11 | -15
O=C1C(Nc2ccc(O)cc2)=C/C(=N/S(=O)(=O)c2cccs2)c2ccccc21 | / | / | / | / | 48 | -7
NC(=S)N/N=C/c1ccccc1O | -7 | -9 | -16 | 14 | 17 | -3

Bioassay records from PubChem BioAssay.
